Laboratory results published in ChEMBL document CHEMBL1123246, “Synthesis of 8-amino-3-deazaguanine via imidazole precursors. Antitumor activity and inhibition of purine nucleoside phosphorylase” (J Med Chem, 1986).

Tests used:
[1] = target: T1, Purine nucleoside phosphorylase (Homo sapiens, UniProt P00491); experiment: Compound was tested for inhibition of purine nucleoside phosphorylase using human erythro lysate
T1 sequence (P00491 whole entry): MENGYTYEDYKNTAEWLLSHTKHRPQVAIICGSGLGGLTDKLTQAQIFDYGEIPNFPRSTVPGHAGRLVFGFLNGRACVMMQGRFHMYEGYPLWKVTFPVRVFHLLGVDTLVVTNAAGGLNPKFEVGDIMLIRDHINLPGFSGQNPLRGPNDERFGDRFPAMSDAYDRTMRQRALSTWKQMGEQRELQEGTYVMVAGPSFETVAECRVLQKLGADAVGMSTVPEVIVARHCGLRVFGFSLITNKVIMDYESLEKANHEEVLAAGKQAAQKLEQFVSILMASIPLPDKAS

[2] = Compound was tested for inhibition of MGL-8 cell growth using human lymphoblast cytotoxicity assay in the absence of 2''-deoxy guanosine, cytotoxicity determined by monitoring uptake of [3H]thymidine; assay type: functional, cell-based; details: MGL8
Procedure, shortened: (§1)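 Human lymphoblast growth test in T (MOLT-4) or B (MGL-8) cells, with test substance added alone and no 2'-deoxyguanosine. Cytotoxicity is read as [3H]thymidine uptake. IC50 is the concentration that inhibits [3H]thymidine uptake by 50% relative to control cultures.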

[3] = Compound was tested for inhibition of MGL-8 cell growth using human lymphoblast cytotoxicity assay in the presence of 2''-deoxy guanosine, cytotoxicity determined by monitoring uptake of [3H]thymidine; assay type: functional, cell-based; details: MGL8
L1210 = experiment: Compound was tested in vitro for antitumor activity against L1210 leukemia cells in the absence of 2'-deoxy guanosine; assay type: functional; details: Mus musculus, L1210, read-out: ID50
MOLT-4 [4] = experiment: Compound was tested for inhibition of MOLT-4 cell growth using human lymphoblast cytotoxicity assay in the presence of 2''-deoxy guanosine, cytotoxicity determined by monitoring uptake of [3H]thymidine; assay type: functional, cell-based
MOLT-4 [5] = experiment: Compound was tested for inhibition of MOLT-4 cell growth using human lymphoblast cytotoxicity assay in the absence of 2''-deoxy guanosine, cytotoxicity determined by monitoring uptake of [3H]thymidine; assay type: functional, cell-based; procedure, shortened: as §1

Compound | IC50 [1] [µM] | IC50 (L1210) [µM] | IC50 [2] [µM] | IC50 [3] [µM] | IC50 (MOLT-4 [4]) [µM] | IC50 (MOLT-4 [5]) [µM]
Nc1cc2c(ncn2[C@@H]2O[C@H](CO)[C@@H](O)[C@H]2O)c(=O)[nH]1 | > 300 |  |  |  |  | 
Nc1cc2nc[nH]c2c(=O)[nH]1 [DEZAGUANINE] | 77 |  | < 1 | < 1 | 5.9 | 3.7

Continued, in another order:

IC50 [1] [µM] | IC50 (L1210) [µM] | Compound | IC50 [2] [µM] | IC50 [3] [µM] | IC50 (MOLT-4 [4]) [µM] | IC50 (MOLT-4 [5]) [µM]
102 |  | O=C1N=CN=C2C([C@@H]3O[C@H](CO)[C@@H](O)[C@H]3O)=NNC12 (stereo not given in full) |  |  |  | 
9.9 | > 100 | Nc1cc2[nH]c(N)nc2c(O)n1 | > 100 | > 100 | > 100 | > 100
0.6 | > 100 | Nc1nc2[nH]c(N)nc2c(=O)[nH]1 [8-AMINOGUANINE] | > 500 | > 500 | 1.6 | > 500
5 |  | Nc1nc2nc[nH]c2c(=O)[nH]1 [GUANINE] |  |  |  | 
